Results as given in ChEMBL document CHEMBL1129978, “Effect of structural modification of enol-carboxamide-type nonsteroidal antiinflammatory drugs on COX-2/COX-1 selectivity” (J Med Chem, 1997).
pIC50: −log10 of the molar value.

What was measured:
[1] = target: T1, Prostaglandin G/H synthase 1 (Homo sapiens, UniProt P23219); experiment: Inhibition of human Prostaglandin G/H synthase 1 at 1 ug/mL expressed as mean percent inhibition of control PGE-2 production
Summary of the method: (§1)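 Human COX-1 and COX-2 genes expressed in a baculovirus system; microsomes prepared from High Five insect cells and used as the enzyme source. Activity read as PGE2 production. Each dose run in duplicate wells within each experiment, and values given as mean percent inhibition of control PGE2.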

[2] = target: T1, Prostaglandin G/H synthase 1; experiment: Concentration of drug that causes a 50% decrease in the maximal inhibition of Prostaglandin G/H synthase 1 activity as measured by PGE2 production('+' indicates 90-110% inhibition); summary of the method: as §1
[3] = target: T2, Prostaglandin G/H synthase 2 (Homo sapiens, UniProt P35354); experiment: Concentration of drug that causes a 50% decrease in the maximal inhibition of Prostaglandin G/H synthase 2 activity as measured by PGE2 production('+' indicates 90-110% inhibition)
T2 sequence (P35354 whole entry): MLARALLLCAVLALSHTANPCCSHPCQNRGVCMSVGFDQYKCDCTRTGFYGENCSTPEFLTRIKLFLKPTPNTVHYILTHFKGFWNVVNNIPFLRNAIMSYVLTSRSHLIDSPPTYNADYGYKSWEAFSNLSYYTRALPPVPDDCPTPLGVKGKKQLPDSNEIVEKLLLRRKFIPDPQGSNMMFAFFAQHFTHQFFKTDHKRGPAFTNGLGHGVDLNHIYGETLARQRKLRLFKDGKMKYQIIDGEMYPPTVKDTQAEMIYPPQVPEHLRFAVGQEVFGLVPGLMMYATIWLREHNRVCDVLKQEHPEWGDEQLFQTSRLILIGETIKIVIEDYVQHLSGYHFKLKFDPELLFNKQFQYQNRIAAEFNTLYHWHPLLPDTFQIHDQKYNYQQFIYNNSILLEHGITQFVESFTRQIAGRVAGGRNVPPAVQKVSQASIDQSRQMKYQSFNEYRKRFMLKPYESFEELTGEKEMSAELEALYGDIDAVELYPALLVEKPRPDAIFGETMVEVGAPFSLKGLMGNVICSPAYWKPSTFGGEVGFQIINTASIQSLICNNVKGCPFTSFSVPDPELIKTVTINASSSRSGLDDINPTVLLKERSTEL

[4] = target: T1, Prostaglandin G/H synthase 1; experiment: Inhibition of human Prostaglandin G/H synthase 1 at 0.1 ug/mL expressed as mean percent inhibition of control PGE-2 production; summary of the method: as §1
[5] = target: T1, Prostaglandin G/H synthase 1; experiment: Inhibition of human Prostaglandin G/H synthase 1 at 10 ug/mL expressed as mean percent inhibition of control PGE-2 production; summary of the method: as §1

T1 sequence (P23219 whole entry): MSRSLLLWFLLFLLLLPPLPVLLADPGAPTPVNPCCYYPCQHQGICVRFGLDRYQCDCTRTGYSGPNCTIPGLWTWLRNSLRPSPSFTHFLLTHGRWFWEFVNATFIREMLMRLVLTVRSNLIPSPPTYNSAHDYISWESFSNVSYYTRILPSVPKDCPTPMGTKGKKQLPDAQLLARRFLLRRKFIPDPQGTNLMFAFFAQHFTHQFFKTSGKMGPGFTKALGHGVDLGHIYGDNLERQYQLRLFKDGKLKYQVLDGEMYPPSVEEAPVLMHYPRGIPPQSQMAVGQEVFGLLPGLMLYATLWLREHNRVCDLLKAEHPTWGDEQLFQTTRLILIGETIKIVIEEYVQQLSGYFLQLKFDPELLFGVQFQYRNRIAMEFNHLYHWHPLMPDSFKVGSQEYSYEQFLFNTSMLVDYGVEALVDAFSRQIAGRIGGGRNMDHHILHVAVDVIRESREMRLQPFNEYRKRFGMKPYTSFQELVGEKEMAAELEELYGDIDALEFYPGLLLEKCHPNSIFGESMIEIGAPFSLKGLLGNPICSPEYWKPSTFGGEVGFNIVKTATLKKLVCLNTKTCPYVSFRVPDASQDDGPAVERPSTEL

| inhibition [1] | pIC50 [2] | pIC50 [3] | inhibition [4] | inhibition [5] | Structure (SMILES) |
| --- | --- | --- | --- | --- | --- |
| 100% | 7.39 | 8.10 | 94% | 100% | CN1C(O)=C(C(=O)Nc2ccccc2Cl)c2cc(Cl)ccc2S1(=O)=O |
| 85% | – | – | 36% | 99% | CCN1C(O)=C(C(=O)Nc2ccc(Cl)cc2Cl)c2cc(Cl)ccc2S1(=O)=O |
| 11% | – | – | 2% | 37% | Cn1c(C(=O)Nc2nccs2)c(O)c2ccccc2c1=O |
| -8% | – | – | -1% | -1% | Cc1ccc2c(c1)C(O)=C(C(=O)Nc1ccccc1)N(C)S2(=O)=O |
| 94% | – | – | 40% | 100% | CN1C(O)=C(C(=O)Nc2ccc(Cl)cc2Cl)c2cc(F)ccc2S1(=O)=O |
| 35% | – | – | 1% | 88% | COc1ccc2c(c1)c1c(n2C)C(O)=C(C(=O)Nc2ccccn2)N(C)S1(=O)=O |
| 20% | – | – | 3% | 29% | CC1(C)Sc2ccccc2C(O)=C1C(=O)Nc1cccc(Cl)c1 |
| 39% | – | – | 3% | 98% | O=C(Nc1ccc(Cl)cc1Cl)C1=C(O)N(Cc2ccccc2)S(=O)(=O)c2ccc(F)cc21 |
| 6% | – | – | 9% | 14% | Cc1cnc(NC(=O)C2=C(O)c3cc(C)sc3S(=O)(=O)N2C)s1 |
| 11% | – | – | -3% | 64% | CN1C(O)=C(C(=O)Nc2nccs2)c2cc3ccccc3cc2S1(=O)=O |
| 57% | – | – | 24% | 93% | CN1C(O)=C(C(=O)Nc2nccs2)c2c(ccc3ccccc23)S1(=O)=O |
| 36% | – | – | -4% | 82% | Cc1cnc(NC(=O)C2=C(O)c3ccc(F)cc3S(=O)(=O)N2C)s1 |
| 26% | – | – | 31% | 54% | O=C(Nc1cccc(Cl)c1)C1=C(O)c2cc(Cl)ccc2SC1 |
| 23% | – | – | -4% | 30% | CCc1cnc(NC(=O)C2=C(O)c3ccccc3S(=O)(=O)N2C)s1 |
| 73% | – | – | 22% | 97% | CN1C(O)=C(C(=O)Nc2ccc(F)cc2F)c2cc(F)ccc2S1(=O)=O |
| 80% | – | – | 40% | 98% | Cc1cc2c(s1)C(C(=O)Nc1ccc(Cl)cc1)=C(O)N(C)S2(=O)=O |
| -1% | – | – | 0% | 21% | Cc1ccc2c(c1)C(O)=C(C(=O)Nc1ccc(Cl)cc1)N(C)S2(=O)=O |
| 49% | – | – | 13% | 95% | CN1C(C(=O)Nc2nc3ccccc3s2)=C(O)c2ccccc2S1(=O)=O |
| 53% | – | – | 15% | 82% | Cc1cc2c(s1)C(C(=O)Nc1ccccn1)=C(O)N(C)S2(=O)=O |

| inhibition [1] | pIC50 [2] | pIC50 [3] | inhibition [4] | inhibition [5] | Structure (SMILES) |
| --- | --- | --- | --- | --- | --- |
| 4% | – | – | -4% | 16% | CN1C(c2nc3ccccc3[nH]2)=C(O)c2ccccc2S1(=O)=O |
| 100% | – | – | 69% | 93% | CN1C(C(=O)Nc2ccccn2)=C(O)c2sc3cc(Cl)ccc3c2S1(=O)=O |
| 52% | – | – | 30% | 51% | Cc1ccc2c(c1)/C(=C(\O)Nc1ncc(C)s1)C(=O)N(C)C2=O |
| 64% | – | – | -10% | 94% | O=C(Nc1cccc(Cl)c1)C1=C(O)c2cc(Cl)ccc2S(=O)(=O)C1 |
| 76% | – | – | 18% | 98% | CN1C(O)=C(C(=O)Nc2nccs2)c2cc(Cl)ccc2S1(=O)=O |
| 15% | – | – | -8% | 3% | COc1ccc2c(c1)S(=O)(=O)N(C)C(C(=O)Nc1ccccc1)=C2O |
| 35% | – | – | 8% | 83% | Cc1cnc(N/C(O)=C2\C(=O)N(Cc3ccccc3)C(=O)c3ccc(Cl)cc32)s1 |
| 10% | – | – | 15% | 12% | CC1Sc2ccc(Cl)cc2C(O)=C1C(=O)Nc1cccc(Cl)c1 (stereo not given) |
| -1% | – | – | -4% | 25% | CCn1c2c(c3ccccc31)S(=O)(=O)N(C)C(C(=O)Nc1ccccn1)=C2O |
| 23% | – | – | 6% | 79% | COc1ccc2c(c1)c1c(n2C)C(O)=C(C(=O)Nc2ccccc2)N(C)S1(=O)=O |
| 17% | – | – | 10% | 53% | CN1C(O)=C(C(=O)Nc2ccccn2)c2ccccc2S1(=O)=O |
| 97% | – | – | 33% | 97% | CN1C(O)=C(C(=O)Nc2ccc(Br)cc2)c2cc(Cl)ccc2S1(=O)=O |
| 66% | – | – | 10% | 94% | Cc1cnc(NC(=O)C2=C(O)N(C)S(=O)(=O)c3cc(Cl)ccc32)s1 |
| 89% | – | – | 27% | 100% | CN1C(O)=C(C(=O)Nc2ccc(Br)cc2)c2ccc(Cl)cc2S1(=O)=O |
| 72% | – | – | 40% | 90% | Cc1ccc2c(c1)/C(=C(\O)Nc1ccccc1)C(=O)N(C)C2=O |
| 14% | – | – | 3% | 43% | CN1C(C(=O)Nc2ccccn2)=C(O)c2cc(Cl)ccc2S1(=O)=O |
| 31% | – | – | 9% | 93% | CN1C(C(=O)Nc2ccccc2)=C(O)c2c(c3ccccc3n2C)S1(=O)=O |
| 98% | – | – | 63% | 97% | Cc1ccc2c(c1)S(=O)(=O)N(C)C(O)=C2C(=O)Nc1ccccc1Cl |
| 25% | – | – | 14% | 30% | CC1Sc2ccc(Cl)cc2C(O)=C1C(=O)Nc1ccccn1 (stereo not given) |

| inhibition [1] | pIC50 [2] | pIC50 [3] | inhibition [4] | inhibition [5] | Structure (SMILES) |
| --- | --- | --- | --- | --- | --- |
| 5% | – | – | 5% | -7% | Cc1coc(NC(=O)C2=C(O)c3ccccc3S(=O)(=O)N2C)n1 |
| 18% | – | – | 3% | 66% | Cc1cnc(NC(=O)C2=C(O)N(C)S(=O)(=O)c3ccccc32)s1 |
| 38% | – | – | 9% | 61% | CN1C(C(=O)Nc2ccccc2)=C(O)c2cc(F)ccc2S1(=O)=O |
| 36% | – | – | -9% | 85% | Cc1cnc(NC(=O)C2=C(O)c3ccc(Cl)cc3S(=O)(=O)N2C)s1 |
| 14% | – | – | 0% | 24% | Cc1ccc2c(c1)C(O)=C(C(=O)Nc1ncc(C)s1)N(C)S2(=O)=O |
| 22% | – | – | 1% | 66% | Cc1nc(NC(=O)C2=C(O)c3ccccc3S(=O)(=O)N2C)sc1C |
| 42% | – | – | 13% | 78% | CN1C(=O)/C(=C(/O)Nc2ccccc2)c2cc(Cl)ccc2C1=O |
| 68% | – | – | 31% | 93% | Cc1cnc(NC(=O)C2=C(O)c3sc(C)cc3S(=O)(=O)N2C)s1 |
| 100% | – | – | 99% | 100% | CN1C(C(=O)Nc2nccs2)=C(O)c2sc3cc(Cl)ccc3c2S1(=O)=O |
| 97% | – | – | 28% | 100% | CN1C(O)=C(C(=O)Nc2ccccc2Cl)c2cc(Cl)c(Cl)cc2S1(=O)=O |
| 16% | – | – | 6% | 50% | COc1ccc2c(c1)S(=O)(=O)N(C)C(C(=O)Nc1ncc(C)s1)=C2O |
| 19% | – | – | 8% | 72% | CN1C(C(=O)Nc2nc(C(F)(F)F)cs2)=C(O)c2ccccc2S1(=O)=O |
| 55% | – | – | 19% | 98% | CN1C(O)=C(C(=O)Nc2ccc(Cl)cc2Cl)c2c(ccc(Cl)c2Cl)S1(=O)=O |
| 26% | – | – | 3% | 74% | CN1C(C(=O)Nc2ccccn2)=C(O)c2ccc(F)cc2S1(=O)=O |
| 65% | – | – | 24% | 100% | O=C(Nc1ccc(Cl)cc1Cl)C1=C(O)N(C2CC2)S(=O)(=O)c2ccc(Cl)cc21 |
| -2% | – | – | -2% | 38% | O=C(Nc1cccc(Cl)c1)C1=C(O)c2ccccc2[S+]([O-])C1 (stereo not given) |
| 84% | – | – | 6% | 100% | O=C1/C(=C(/O)Nc2ccc(Cl)cc2Cl)c2cc(Cl)ccc2C(=O)N1Cc1ccccc1 |
| 7% | – | – | -2% | 10% | Cc1cc(NC(=O)C2=C(O)c3ccccc3S(=O)(=O)N2C)no1 |
